# WT yeast gro inh = growth inhibition of WT strain, primary screen, mitochondrial fusion inhibitor project, WT and mutant strains, chemical genetic. mitochondrial fusion phenotypic screen. hit rate 2.1% among 190,000. inhibition, % at 10 µM. AID 1362, 2008; in the data active means inhibition above about 58%; tested in S. cerevisiae
# Arbovirus anti = antivirals against arbovirus infection, primary screen, cell-based, full library, 10K replicate subset; arbovirus infection cell-based antiviral screen; inhibition, % at 10 µM; hit rate 0.37% among 200,000; AID 1251, 2008; in the data active means inhibition above about 30%
# RAM network inh = inhibitors of the yeast RAM network, primary screen, dse1pr::URA3 reporter, 5-FOA selection; hit rate 1.8% among 190,000; S. cerevisiae dse1pr::URA3 reporter, 5-FOA growth OD615, 2 d; analog-sensitive cbk1-as2 kinase mutant strain; inhibition, % at 50 µM;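 active means inhibition above a set limit, 3 SD over mean compound inhibition, cut at about 8.4% in these data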;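 further: inhibition rescues growth on 5-FOA so higher OD means more RAM inhibition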
# Hck-Nef inh = inhibitors of Nef-activated human Hck kinase, primary screen, biochemical, Z-Lyte FRET, 384-well, Hck-YEEI; Tyrosine-protein kinase HCK (Homo sapiens), P08631; Recombinant Hck-YEEI plus Nef, Z-Lyte FRET kinase assay; inhibition, % at 20 µM; hit rate 0.68% among 220,000;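 active means Hck-Nef kinase inhibition above about 50%, limit read from the data; inactive means inhibition below that limit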
# p47phox inh = p47phox/p22phox peptide binding inhibitors, primary screen, biochemical, uHTS, NADPH oxidase regulatory subunit | Neutrophil cytosol factor 1 (Homo sapiens), P14598 | fluorescence polarization, 2 h | inhibition, % at 24.7 µM | hit rate 0.53% among 220,000 | AID 1274, 2008;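 active means inhibition above about 30%, limit read from the data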
# Target sequence (P14598 whole entry, looked up): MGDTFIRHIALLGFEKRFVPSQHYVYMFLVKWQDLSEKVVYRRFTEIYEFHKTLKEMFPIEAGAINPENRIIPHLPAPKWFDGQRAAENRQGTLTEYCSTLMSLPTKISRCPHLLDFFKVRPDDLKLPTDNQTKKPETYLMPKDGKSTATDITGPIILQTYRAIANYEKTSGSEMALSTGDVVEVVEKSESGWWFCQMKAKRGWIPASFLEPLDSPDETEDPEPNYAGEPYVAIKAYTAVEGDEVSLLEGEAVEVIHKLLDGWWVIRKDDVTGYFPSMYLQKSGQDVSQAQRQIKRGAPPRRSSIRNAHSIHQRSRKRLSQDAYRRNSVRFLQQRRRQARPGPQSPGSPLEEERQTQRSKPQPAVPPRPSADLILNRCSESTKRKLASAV
# Biofilm kill mix = clotrimazole potentiators killing C. albicans biofilm, primary screen, 4-compound mixtures. C. albicans biofilm persisters + clotrimazole, fluorescence viability; primary screen in compound mixtures of four per well. hit rate 0.02% among 120,000. AID 1242, 2008. inhibition, % at 7.6 µM;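 active means inhibition above 30.3% in the primary screen of four-compound pools, then above 30% when the compound was retested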;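 further: compounds exposed to preformed 24 h biofilms for 48 h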
#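 Incubation: 24 h biofilm formation, then 48 h compound exposure, 37 °C | Material: C. albicans biofilms | Buffer or medium: RPMI/MOPS medium, pH 7.0 | Measured by: 2-h Alamar Blue fluorescence, 535/590 nm excitation/emission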
# Hits are given with their value; - = inactive; . = no result given; ! = not active in a repeat. The list is not random: actives were taken first. Their share in the collection is about 4.6%.
SMILES,WT yeast gro inh,Arbovirus anti,RAM network inh,Hck-Nef inh,p47phox inh,Biofilm kill mix
Cc1ccc(OCCNc2cc(N3CCN(CCO)CC3)ccc2[N+](=O)[O-])cc1C,-,-,-,-,-,-
O=C1CCCC(O)=C1N=Nc1ccc(C(=O)O)cc1,.,.,.,-,32,-
O=C1C=CC(=O)N1c1ccc(Sc2ccc([N+](=O)[O-])cc2)cc1,.,.,.,50.1,-,-
C/C(=N\NC(=O)OC(C)(C)C)c1cccc([N+](=O)[O-])c1,-,-,-,-,-,-
COc1ccc(N/N=C(/C(C)=O)N2CCCc3ccccc32)cc1,.,.,.,-,-,-
O=C(O)c1ccc(CNCc2ccccc2F)cc1,-,-,-,-,-,-
Clc1ccc(CN2CCN(c3ccccc3)CC2)cn1,-,-,-,-,-,-
CC(Sc1nc(-c2ccc(F)cc2)cs1)C(=O)Nc1ccc(Cl)cn1 (stereo not given),-,-,10,-,-,-
CCOc1ccccc1NC(=O)C(C)CC (stereo not given),-,-,-,-,-,-
Cc1nn(C)c(C(=O)N2CCN(C(=O)c3ccco3)CC2)c1Br,-,-,-,-,-,-
C#CCOCCOCCOCCNc1nc(N2CCN(C(=O)[C@H](CCCCN)n3cc(C(N)COC(=O)C(F)(F)F)nn3)CC2)nc(N2CCN(C(=O)[C@H](CCCCN)n3cc(C(N)CC(C)C)nn3)CC2)n1 (stereo not given in full),.,.,.,-,34,-
O=C(Cn1cnc2c(nnn2Cc2ccccc2)c1=O)NCc1ccccc1Cl,.,.,.,-,-,-
O=C(NNC(=O)c1cccc(O)c1)Nc1ccc([N+](=O)[O-])cc1,-,-,-,-,-,-
CCOc1c(Cl)cc(C(=O)Nc2ccccc2C(=O)O)cc1Cl,-,43,-,-,-,.
CCOCCCn1c(=NC(=O)c2ccco2)c(C(=O)OCC)cc2c(=O)n3cccc(C)c3nc21,.,.,.,133,-,-
CN1CCN(C2=C(Cl)C(=O)N(C3CCCCC3)C2=O)CC1,-,-,-,-,-,.
COc1ccc(-c2ccnc3c(C(=O)O)cnn23)cc1,-,-,-,-,-,-
COc1ccc(C(=O)Nc2ccccc2C(=O)O)cc1Cl,-,56,-,-,-,-
COC(=O)C1=CNC=C(C(=O)OC)C1c1ccccc1Cl,-,-,-,66,-,.
Cc1ccc(C(=O)O/N=C/c2c(C(F)(F)F)nn(C)c2Sc2ccc(Cl)cc2)cc1,-,-,9.6,-,-,.
O=C(CSc1ncnc2sc(-c3ccccc3)cc12)NC1CCS(=O)(=O)C1 (stereo not given),-,-,-,-,-,-
COc1ccc(Nc2nnc(SCC(=O)NC(=O)Nc3ccc4c(c3)OCCO4)s2)cc1,-,-,-,-,-,-
COc1ccc(OCc2nnc(SCC(=O)c3c(N)n(C)c(=O)n(C)c3=O)n2-c2ccccc2F)cc1,-,-,11,-,-,-
O=C(COC(=O)/C=C/c1ccc(OC(F)F)cc1)NCCN1C(=O)CSC1=O,-,-,-,-,46,-
COc1ccc(-c2n[nH]c(C)c2-c2cnn(-c3ccccc3)c2)c(O)c1,-,38,-,-,-,-
SMILES,WT yeast gro inh,Arbovirus anti,RAM network inh,Hck-Nef inh,p47phox inh,Biofilm kill mix
CCc1nnc(NC(=O)CCC(=O)N2CCN(CCOc3ccc(C)cc3)CC2)s1,-,-,-,-,-,.
O=C(N/N=C/C=C/c1ccccc1)C1CC1c1ccccc1 (stereo not given),64,-,-,-,-,-
CCOc1ccccc1NC(=O)C(Sc1nnnn1C)c1ccccc1 (stereo not given),-,-,-,-,-,-
CC(=O)Nc1ccc2sccc2c1,-,-,-,-,-,-
CCCCOC(=O)CSc1nnc(-c2ccc(Cl)cc2Cl)o1,60.4,-,-,-,-,.
CN(C)/C=C(\C=N\OCc1ccc(Cl)cc1Cl)C(=O)Nc1ccc(Cl)c(Cl)c1,84,-,11,-,-,.
N#CC(c1ccccc1F)(c1ncc(C(F)(F)F)cc1Cl)N1CCOCC1 (stereo not given),-,-,-,-,-,.
CCN1CCN(C(c2ccc(OC)cc2)C(O)C(=O)c2c[nH]c3ccccc23)CC1 (stereo not given),-,-,-,-,-,.
CCC(C)(C)c1ccc(OCCCC[n+]2cccc(C)c2)c(C(C)(C)CC)c1,98,-,-,-,-,-
C=CCn1c(N2CCOCC2)nc2c1c(=O)[nH]c(=O)n2C,-,-,-,-,-,-
CC(=O)N1N=C(c2ccc(Cl)cc2)CC1c1ccco1 (stereo not given),.,.,.,-,-,-
CCCCN(C(=O)Cn1nnc2ccccc21)C(C(=O)NCCOC)c1cccs1 (stereo not given),-,-,-,-,-,-
Cc1ccc(N(C(=O)Nc2ccccc2)C2=NCC(C)S2)cc1 (stereo not given),-,-,-,-,-,.
O=C(O)c1ccc(-c2nc(-c3ccccc3)cs2)cc1,-,-,-,-,-,-
O=C(Cn1cc(S(=O)(=O)Cc2ccccc2)c2ccccc21)Nc1ccccc1,-,-,-,-,-,-
CCCCc1ccc(NC(=S)NCc2cccc(OC)c2)cc1,65.9,-,-,-,-,-
COc1ccc(Nc2nc(N/N=C/c3ccc(N(C)C)cc3)nc(C)c2[N+](=O)[O-])cc1,-,-,10.0,-,-,-
CN1OC(COC(=O)c2ccc(Cl)cc2Cl)CC1c1ccccc1 (stereo not given),-,-,-,-,-,.
N#Cc1cccc(NC(=O)CSc2ccc3c4c(cccc24)C(=O)c2ccccc2-3)c1,-,-,-,-,40,.
CCC(=O)NNc1ncnc2ccccc12,-,-,-,-,-,-
COCC(=O)OCC(=O)Nc1cc(C)c(C)cc1[N+](=O)[O-],-,-,-,-,-,-
Fc1ccc(C(Nc2ccccn2)c2c[nH]c3ccccc23)cc1 (stereo not given),-,-,-,-,-,-
Cc1ccc(S(=O)(=O)/C(C#N)=C/c2c(N3CC(C)OC(C)C3)nc3c(C)cccn3c2=O)cc1 (stereo not given),-,-,-,-,-,.
Cc1ccc(Cn2nc(C)c(NC(=O)CSc3nc4c(c(C(F)(F)F)n3)CCc3ccccc3-4)c2C)cc1,-,-,-,-,50,-
Cc1ccc(NC(=S)Nc2ccc(C(C)C)cc2)cc1S(=O)(=O)N1CCCCCC1,66,-,-,-,-,-
SMILES,WT yeast gro inh,Arbovirus anti,RAM network inh,Hck-Nef inh,p47phox inh,Biofilm kill mix
Cc1ccc(-n2c(SCC(=O)NCc3ccco3)nc3sc4c(c3c2=O)CC(C)(C)SC4)cc1,-,-,10,-,-,.
CC(C)c1cccc(C(C)C)c1NC(=O)COc1nncc2ccccc12,-,-,-,-,-,-
N=c1c2c(ncn1Cc1ccco1)Oc1ccc3ccccc3c1C2c1ccccc1 (stereo not given),66,-,-,-,-,-
Cc1ccc(Cl)cc1N1CCN(C(=S)NCc2ccco2)CC1,-,-,-,-,-,-
COc1ccc(Nc2oc(COc3ccc(Cl)cc3)nc2C#N)cc1,-,-,-,-,-,.
O=c1c2ccccc2ncn1-c1ccc2c(c1)OCCO2,-,-,-,-,-,.

# Assay outcomes (PubChem)
